These results are taken from ChEMBL document CHEMBL2434855, “Aggrecanase-2 inhibitors based on the acylthiosemicarbazide zinc-binding group” (Eur J Med Chem, 2013).

The target of assay [1] is 72 kDa type IV collagenase (Homo sapiens, UniProt P08253). The assay is described as follows: Inhibition of human MMP-2 using NFF-2 as substrate after 90 mins.
Assay [2] has as its target T1, A disintegrin and metalloproteinase with thrombospondin motifs 4 (Homo sapiens, UniProt O75173).
T1 sequence (O75173 whole entry): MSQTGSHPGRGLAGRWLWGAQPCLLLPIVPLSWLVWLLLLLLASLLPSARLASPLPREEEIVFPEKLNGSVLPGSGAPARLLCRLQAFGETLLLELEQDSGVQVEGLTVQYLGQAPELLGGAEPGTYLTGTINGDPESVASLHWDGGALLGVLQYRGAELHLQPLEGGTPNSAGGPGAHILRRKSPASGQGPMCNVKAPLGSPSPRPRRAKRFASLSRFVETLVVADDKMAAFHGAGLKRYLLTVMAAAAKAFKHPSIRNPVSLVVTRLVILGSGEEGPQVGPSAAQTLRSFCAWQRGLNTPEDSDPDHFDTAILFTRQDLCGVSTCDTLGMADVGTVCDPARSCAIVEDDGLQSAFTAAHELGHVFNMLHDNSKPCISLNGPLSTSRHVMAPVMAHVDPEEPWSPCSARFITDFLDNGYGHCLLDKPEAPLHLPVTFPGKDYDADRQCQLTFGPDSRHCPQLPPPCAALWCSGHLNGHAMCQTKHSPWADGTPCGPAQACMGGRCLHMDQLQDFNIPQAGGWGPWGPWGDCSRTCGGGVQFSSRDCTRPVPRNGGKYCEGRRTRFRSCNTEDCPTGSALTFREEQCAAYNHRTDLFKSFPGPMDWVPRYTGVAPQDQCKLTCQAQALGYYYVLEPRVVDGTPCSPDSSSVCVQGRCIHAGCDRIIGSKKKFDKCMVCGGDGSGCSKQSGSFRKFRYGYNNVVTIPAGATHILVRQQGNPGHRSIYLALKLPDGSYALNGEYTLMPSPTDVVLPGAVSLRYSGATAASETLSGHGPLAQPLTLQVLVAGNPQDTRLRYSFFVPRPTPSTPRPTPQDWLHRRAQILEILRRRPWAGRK
The assay is described as follows: Inhibition of human recombinant ADAMTS-4 using QTVTWPDMELPLPRNITEGEARGSVIL-TVKPIFEVSPSPL(biotinyl)K as substrate incubated for 10 mins prior to substrate addition measured after 3 hrs by spectrophotometry. In a few lines:
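It was then added to streptavidin wells coated with the biotinylated 41-mer aggrecan peptide and reacted for 3 h at 37 °C. Cleavage product was detected by BC-3 anti-ARGxx ELISA with HRP and TMB, read at 450 nm.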

72 kDa type IV collagenase, sequence (P08253 whole entry): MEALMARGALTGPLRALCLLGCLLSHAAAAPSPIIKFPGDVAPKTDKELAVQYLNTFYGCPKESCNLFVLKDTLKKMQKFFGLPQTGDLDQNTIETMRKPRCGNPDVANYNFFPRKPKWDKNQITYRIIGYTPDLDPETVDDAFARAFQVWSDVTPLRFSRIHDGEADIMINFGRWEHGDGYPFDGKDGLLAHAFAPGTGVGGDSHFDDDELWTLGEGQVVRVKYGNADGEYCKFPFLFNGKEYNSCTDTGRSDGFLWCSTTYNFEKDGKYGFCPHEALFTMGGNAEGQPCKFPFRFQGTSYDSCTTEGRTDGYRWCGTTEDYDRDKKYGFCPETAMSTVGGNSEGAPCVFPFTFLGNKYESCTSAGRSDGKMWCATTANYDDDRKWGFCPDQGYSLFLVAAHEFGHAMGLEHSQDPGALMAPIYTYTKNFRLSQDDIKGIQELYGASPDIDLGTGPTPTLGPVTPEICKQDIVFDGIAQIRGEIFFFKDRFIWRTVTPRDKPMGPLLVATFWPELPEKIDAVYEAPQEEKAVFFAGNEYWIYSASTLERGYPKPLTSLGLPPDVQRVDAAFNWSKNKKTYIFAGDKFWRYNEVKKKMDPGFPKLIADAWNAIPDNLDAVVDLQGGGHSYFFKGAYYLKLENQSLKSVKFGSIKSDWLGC

In the case of `O=C(COc1ccc(Cl)cc1)NNC(=S)NCCCCC1CCCCC1`, the IC50 in assay [1] was above 10000 nM; in assay [2], 630 nM.

Usually IC50 stands for the concentration that gives 50% inhibition.
